Reference: ChEMBL document CHEMBL4513216, “Probing the Open Global Health Chemical Diversity Library for Multistage-Active Starting Points for Next-Generation Antimalarials” (ACS Infect Dis, 2020)

Test: Toxicity liver stage against HepG2, at 10uM
Format: cell-based
Design: test concentration 10 uM, cell line HepG2-A16-CD81EGFP
Settings: human, HepG2-A16-CD81EGFP cells; read-out: INHIBITION
Outline: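 Uninfected HepG2-A16-CD81EGFP cells, 3 × 10^3 per well, 1536-well, plated on prespotted compound at 10 μM final, parasite-free screening media added to match infected plates; puromycin 10 μM positive, DMSO 0.5% negative; run in parallel with 48 h PbLuc assay at 37 °C, 5% CO2; viability by CellTiter-Glo luminescence, normalized to controls.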

SMILES | cytotoxicity at 10 µM [%]
Cn1cncc1-c1nnc([C@H]2CCN(CC(C)(C)C)C2)o1 | 2.26
Cc1ccc2c(c1)nc1n2[C@@H](CNC(=O)c2ccccn2)COC1 | 7.82
O=C(c1ccno1)N1C[C@@H](F)[C@@H](OCc2nc3ccccc3o2)C1 | 7.61
Cc1c(OCC(=O)NCc2ccccc2)c(=O)ccn1C | -49.9
O=C(CCc1nnc2ccccn2c1=O)NCc1ccc2c(c1)OCO2 | -0.403
Cc1ccc(S(=O)(=O)NCCOc2ccc3nnc(C)n3n2)s1 | -6.26
O=C(NCCN1CCC(c2cccs2)CC1)c1ccc(F)cc1Cl | -2.83
Cc1ccc(CN2CCC3(CCN(S(=O)(=O)c4ccccc4)C3)C2)o1 (centres undefined) | -0.00736
c1cc(-c2ccc3c(c2)CCC32CCNCC2)ccn1 | 8.86
CN(C)C(=O)Cn1c2c(ccc1=O)CC(NCc1cccnc1)CC2 (centres undefined) | 18
CCOC[C@@H]1CC[C@H]2[C@H](CCN2S(=O)(=O)Cc2ccccc2)O1 | 2.84
CN(C)S(=O)(=O)N1CC[C@]2(C[C@@H](OCC3CC3)CO2)C1 | 8.88
CCC(C)n1c(SCC(=O)N2CCOCC2)nc2cc(C)[nH]c2c1=O (centres undefined) | 7.94
O=C(O)c1ccc2c(CN3CCOCC3)c[nH]c2c1 | 4.91
Cc1cc(C)n(CCCNc2ncnc3c2NC(=O)CN3)n1 | 8.71
Cc1csc2c(C3CCCN(C(=O)CCn4ccnc4)C3)nc(C)n12 (centres undefined) | 16.9
Cn1cc(CN2CCCCC2c2ccc(-c3cccc(Cl)c3)nc2)cn1 (centres undefined) | -8.51
CC1(C(=O)N2CCOCC2)CN(C2CCCCC2)CCO1 (centres undefined) | -22.3
Cc1cnn(CC2CCN(CC(O)c3ccccc3Cl)CC2)c1 (centres undefined) | 4.51
CCN(CC)c1ncc(Cl)c(C(=O)NC2CC2)n1 | -33.5
COc1ccc2nc(C3CC3)cc(C(=O)NCc3noc(C)n3)c2c1 | 11.8
Cn1ccc(NC(=O)Cc2ccccc2F)n1 | 19.1

SMILES | cytotoxicity at 10 µM [%]
Cc1nnc(C(C)Nc2cccc(COCC(F)(F)C(F)F)c2)o1 (centres undefined) | -1.2
Cc1cc(C(=O)CN2C(=O)c3ccccc3CS2(=O)=O)c(C)[nH]1 | 13.5
CC(=O)c1cccc(OCCCC(=O)N(C)CCC(F)(F)F)c1 | 4.33
OC(CN(Cc1ccccc1)Cc1cccnc1)c1cccs1 (centres undefined) | 4.01
Cc1nc(C)n(CC2CCCN(CC(=O)Nc3cccnc3)C2)n1 (centres undefined) | -4.84
Cc1cc(C)cc(C(=O)NCc2ncnn2C)c1 | 4.64
CCS(=O)(=O)CC(=O)NCC1(c2c(F)cccc2F)CCCC1 | -3.32
Cc1cc(=O)n(C)cc1NC(=O)Cc1cc(F)ccc1F | -11.4
CCN(Cc1ccccc1)C1CCN(c2cc(C)nn2C)C1=O (centres undefined) | -3.03
Cc1c(I)cccc1C(=O)NCc1ncc[nH]1 | 17.3
CCc1nc(Cn2c(=O)n(CC)c3ccccc32)no1 | -43.9
CN(CC(=O)NCC1CCCO1)Cc1nc2c(s1)CCCC2 (centres undefined) | 21.6
OC(COCc1cccs1)CSc1nnc2ccccn12 (centres undefined) | 1.66
Cc1nnc(N2CCN(C(=O)NC3CC3)CC2)c(C(N)=O)c1C | 4.34
CCCN1CCCN(S(=O)(=O)c2cnc3onc(C)c3c2)CC1 | 1.71
CC(Cn1ccnc1)NC(=O)N(C)Cc1ccsc1 (centres undefined) | 2.69
CCC(C)(COc1ncccc1Cl)NCC(=O)NCC(C)C (centres undefined) | -2.86
Cc1noc(CN2CCC(Cc3ccc(F)cc3)CC2)n1 | 11.3
Cc1ccc(C(CNC(=O)Cc2nc3ncccn3n2)N(C)C)cc1 (centres undefined) | -1.64
CNc1nc(CNC(=O)Nc2ccc(OC(C)C)cc2C)cs1 | 26.4
COc1cccc(-c2ccc3nc(C4CCN(C(C)=O)CC4)nn3c2)c1 | 9.84
Cc1nc(CN2CCC3(C2)CN(Cc2ccco2)C3)cs1 | -106

SMILES | cytotoxicity at 10 µM [%]
CCOCc1cnc2n1CCN(C(=O)c1ccccc1)C2C (centres undefined) | -103
CCOCc1cnc2n1CCN(C(=O)c1cn(C)c3ccccc13)C2C (centres undefined) | -108
Cc1occc1C(=O)N1CCCC2(CCN(c3ccsc3)C2=O)C1 (centres undefined) | -70.7
CCOCC1CN(C(=O)c2cscn2)Cc2cnn(CC3CC3)c21 (centres undefined) | -69.4
Cc1cnc(C(=O)N2CCC3(CC2)CN(c2ccccn2)CCO3)cn1 | -80.2
COCC(=O)NCC[C@H]1CC(C)(C)Oc2ccccc21 | 3.3
COc1cccc(-c2ncc3c(n2)N(C)CCN(CCN(C)C)C3=O)c1 | -12.2
Cc1cnc(C)c(N2CCCC(CC3CC3)(C(=O)O)C2)n1 (centres undefined) | -6.09
CC(C)N1CCCn2nc(C(=O)NCCc3ccccn3)cc2C1 | -1.95
CC(C)=CCN1CCC2(CC1)c1ccccc1[C@@H](N1CCSCC1)[C@@H]2O | 7.25
Cc1ccc(N2C[C@@H]3CN(C(=O)NC4CCCC4)C[C@]3(C(=O)O)C2)nn1 | 19.5
CC1(C)CCN(Cc2ccccc2-c2nc(C(C)(C)C)cc(=O)[nH]2)C1 | -39.9
CCc1cnc(C)nc1N1CCS(=O)(=O)CC1 | -43.3
Cc1ccc(-c2cc(C(=O)NCCCc3csc(N)n3)[nH]n2)s1 | 81.7
COc1ccccc1OC1(C(=O)O)CCN(c2nc(C)cnc2C)CC1 | -13.6
COc1ccc(C(=O)NCC2CCCN(C3CCOCC3)C2)c(O)c1 (centres undefined) | 5.21
Cc1ccnc(NCCNC(=O)CCNC(=O)c2ccccc2F)c1 | 1.5
CSc1nccc(N2CCC(NCc3ccc4c(c3)OCO4)CC2)n1 | -3.4
Cc1ccc(C#N)c(N2CCCC(c3nccn3Cc3cscn3)C2)n1 (centres undefined) | -1.9
c1ccc(-c2nc3c(c(NCCCn4cncn4)n2)CCNCC3)nc1 | -45.6
O=C(c1ccnc(-n2cnnc2)c1)N1CCCC2(CCNC2)C1 (centres undefined) | -19.1
CC(=O)NCC1CCC2(CCN(c3ncc(C(C)=O)c(C)n3)CC2)O1 (centres undefined) | -0.611

SMILES | cytotoxicity at 10 µM [%]
COc1ccc(CN2CCCC2)cc1Oc1cccc(C#N)n1 | 7.01
CCOc1ccc(C(=O)NC2CC2)cc1C | 8
CC1Oc2ccc(S(=O)(=O)NCCCn3ccnc3)cc2NC1=O (centres undefined) | 7.88
Cc1nc(CCCNC(=O)C2CC(=O)N(C3CC3)C2)sc1C (centres undefined) | -12.9
CN1CC[C@H](c2ccccc2)[C@@H]2[C@H]1CCCCN2C(=O)c1cnccn1 | -2.5
CCOCCCNc1nc(O)cc(C2CC(=O)N(C)C2)n1 (centres undefined) | 0.873
CC(C)Cc1cc(NC(=O)c2n[nH]c3ccccc23)n(C)n1 | -15.9
Cc1cnn(C2CN(CC(=O)NCCCc3ccccc3)C2)c1 | 0.555
Cc1nc(CN2CCCN(CCOc3ccc(C#N)cc3)CC2)no1 | -5.93
CC(NC(=O)NCCN1CCCC1)c1nncn1C (centres undefined) | -5.68
CC(=O)N(Cc1noc(C2CC2)n1)C1CCN(CC2CCOCC2)C1 (centres undefined) | 1.29
COCCS(=O)(=O)Nc1ccc(-n2cncn2)c(F)c1 | -12.2
Cc1noc(C)c1CC(=O)N1CCCN(Cc2cscn2)CC1 | 2.45
NC(=O)C1CCN(C(=O)NCc2cccnc2OCC(F)(F)F)C1 (centres undefined) | -11.2
CN(C)c1cc2c(nn1)CCN(C(=O)C1Cc3ccccc3O1)C2 (centres undefined) | -18.5
Cc1cc(C)n(CC2CCCCN2C(=O)c2ccc3c(c2)COC3)n1 (centres undefined) | -24.4
CCn1ncc2c1CCCC2NCc1ccccc1N1CCOCC1 (centres undefined) | -7.66
Cc1cnn(C2CCCN(C(=O)c3cccc4c3OCO4)C2)c1 (centres undefined) | -2.23
CCc1nc(CN2CCOC(CN(CC)c3cccnn3)C2)cs1 (centres undefined) | 3.09
COCCN1CCC(NCc2ccc(C#N)cc2)C1 (centres undefined) | -9.34
O=C(c1ccsc1)N1CCCC(c2cc(C(F)(F)F)[nH]n2)C1 (centres undefined) | -4.22
Cn1cc(CN2CCCN(C(=O)c3cn4ccccc4n3)CC2)cn1 | -5.97

SMILES | cytotoxicity at 10 µM [%]
CCN1CCN(c2ccc(CNC(=O)c3ccc(Cl)o3)cn2)CC1 | -0.433
CN(C)C(=O)COC[C@]12COC[C@H]1CN(C1CCCC1)C2 | -108
COCCN1CCC2(CC1)CC(NC(=O)CC1CC1)c1ccccc1O2 (centres undefined) | -1.83
N#Cc1ccc(N2CCCC3(CCC(=O)N3CC3CC3)CC2)nc1 (centres undefined) | -125
CN1CC[C@]2(CN(CC3CCOC3)C[C@H]2c2ccccc2)C1=O (some centres undefined) | 0.619
Cc1ccc(CN2CCO[C@H]3[C@H](OCc4cccnc4)CC[C@@H]32)o1 | 6.22
CS(=O)(=O)N[C@@H]1CN(C(=O)c2cccnc2)[C@@H]2CCCO[C@@H]21 | -81.8
CS(=O)(=O)N1CCOCC12CCN(Cc1ccc(F)cc1)CC2 | 3.39
Fc1cnc(N2CCN3C[C@H](Oc4cncnc4)C[C@H]3C2)nc1 | -5.38
CN(Cc1cn2c(n1)CN(C1CCOCC1)CC2)Cc1ccco1 | -64.3
Cn1ccc(CN2CCCC23CCN(Cc2cccc(F)c2)CC3)n1 | -103
COCCN1C[C@@H]2CN(c3cc(OC)ncn3)CCC[C@]2(C(=O)O)C1 | 4.26
O=C1[C@H]2CN(Cc3ccccn3)C[C@H]2CN1c1ccsc1 | -73.2
CN(C)CCN1CCC2(CCN(C(=O)c3ccc(F)cc3)CC2)C1=O | -0.00146
N#Cc1cccc(CN2CC[C@@H]3CN(c4ncccn4)CCO[C@@H]3C2)c1 | -6.51
Fc1ccc(CN2CCC3(CC2)CCN(c2ncccn2)CC3)cc1 | -73.7
CCN1CC2(CC1=O)CN(Cc1ccco1)CCN(C(=O)C(C)C)C2 (centres undefined) | -4.51
CN(C)S(=O)(=O)N1CC[C@]2(C[C@H](OCc3ccncc3)CO2)C1 | 1.23
O=C(C1CCC2(CCN(c3nncs3)CC2)CO1)N1CCCC1 (centres undefined) | 9.46
O=C(c1ccco1)N1CCCC2(CCN(c3nncs3)C2)C1 (centres undefined) | -97.4
CCc1cc(CN2C[C@@H]3CC[C@H]2CN(C2Cc4ccccc4C2)C3)on1 | 0.998
